# High-throughput results deposited in PubChem BioAssay by several laboratories.
# Shown is part of a subset that was picked to be rich in hits.
# PvdQ acylase = P. aeruginosa PvdQ acylase inhibition. purified PvdQ acylase, fluorescence plate reader. inhibition, % at 10 µM. 340,000 tested, 0.063% active; in the data active = inhibition above about 30%, passing the limit was not always enough
# XBP1 UPR activ = activators of adaptive arm of unfolded protein response (XBP1); CHO-XBP1 luciferase reporter, IRE1-XBP1 UPR activation, luminescence; percent of tunicamycin response, DMSO as zero; activation, % at 20 µM; 330,000 tested, 0.33% active; AID 463104;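 active = versus positive control, 20 µM dose yields 30% or more activation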
#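 Material – CHO cell line with stable XBP1 luciferase reporter · Buffer or medium – F12 plus 10% FBS · Compound – single point, 20 µM final compound, 1% DMSO · Schedule – 16-18 h cell attachment at 37 °C, then 6 h compound exposure · Signal – Steady-Glo luminescence read · Benchmarks – high control tunicamycin 10 µg/mL final, low control DMSO vehicle only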
# CHOP UPR activ = apoptotic UPR (CHOP) activation | CHO-CHOP luciferase reporter, luminescence; percent of tunicamycin response over DMSO baseline | activation, % at 10 µM | 330,000 tested, 0.34% active | AID 449763;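 active = at 10 µM dose, activation of 40% or more, normalized to positive control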
#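 assay system = CHO CHOP reporter cells | amount = 500 CHO-CHOP cells per well | buffer or medium = F12 with 10% FBS | incubation = 16-18 h cell attachment, then 6 h compound exposure, 37 °C | detection = luminescence read with Steady-Glo | read-out = percent activation relative to tunicamycin control | controls = tunicamycin high control, DMSO low control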
# CHOP inhibitor = CHOP inhibition in unfolded protein response. CHO-K1 CHOP-promoter luciferase, tunicamycin-induced, 15-18 h. inhibition, % at 10 µM. 220,000 tested, 3.8% active;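 active = compounds that reduced the stress-induced luciferase reporter signal by more than about 70% of percent inhibition, limit read from the data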
# CHOP inh conf = confirmation of CHOP induction inhibitors. shares compounds with CHOP inhibitor. CHO-CHOP promoter luciferase reporter, tunicamycin-induced, luminescence. inhibition, % at 10 µM. 2,100 tested, 45% active;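 active = mean of three repeat readings of reporter signal inhibition above a set limit, cut at about 70% in these data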
# Numbers stand for hits; . = inactive; / = no result given; ! = repeats disagree.
SMILES,PvdQ acylase,XBP1 UPR activ,CHOP UPR activ,CHOP inhibitor,CHOP inh conf
O=C1C(C2=NC(c3ccccn3)C3C(=O)N(c4ccc(Cl)cc4Cl)C(=O)C23)=C(O)c2ccccc21 (centres undefined),.,.,.,104.9,118.0
N#CC(C#N)=C1C=CC=CN1/C(=C\c1ccccc1Cl)C(=O)c1ccccc1,.,/,/,107,125
CCCc1nn(-c2ccccc2)c2c1C(c1cccs1)C(C#N)=C(N)O2 (centres undefined),.,.,.,107.7,.
CCCC1/C(=N/O)CC(c2ccccc2)NC1c1ccccc1 (centres undefined),.,.,.,106,.
CCOc1cccc(CN2CCN(c3cccc(C(F)(F)F)c3)CC2)c1O,.,.,.,100,79
CCOC(=O)c1sc2nc(C)c3c(c2c1N)CC(C)(C)OC3,.,.,.,.,/
COC(CNC(=O)c1ccc(CS(=O)(=O)c2c(Cl)cccc2Cl)o1)OC,.,.,.,/,/
NC(=O)c1ccccc1NC(=O)NC1CCCCC1,.,.,.,.,/
CC1CCCCC1n1c(=S)[nH]c2ccccc2c1=O (centres undefined),.,.,.,103.0,.
N#C/C(=C\c1cccc(Cl)c1)C(=O)c1ccccc1,.,.,.,.,/
CC(C)(C)c1ccc(NC(=O)Nc2ccc(F)cc2)cc1,.,.,.,103,107
C/C(=N\NS(=O)(=O)c1ccccc1)c1ccc2c(c1)OCO2,.,.,.,.,/
CC(/C=C1\SC(=O)N(CC(=O)Nc2ccc(O)cc2)C1=O)=C\c1ccccc1,.,.,.,96,.
CCN(CC)S(=O)(=O)c1cccc(NC(=O)Nc2cccc(C(F)(F)F)c2)c1,.,.,.,100,124
O=C(COC(=O)c1ccccc1)c1ccc(S(=O)(=O)N2CCCCC2)cc1,.,.,.,/,/
COc1ccc(OC)c(S(=O)(=O)Nc2ccc3c(c2)C(=O)OC3)c1,.,.,.,.,/
Cc1ccc(NC(=O)CCC(=O)NNC(=O)COc2ccccc2)c(C)c1,.,.,.,.,/
CC(C)(C)c1ccc(NC(=O)C(=O)C2C(=O)Nc3ccccc32)cc1 (centres undefined),.,.,.,101,.
CC(CCn1cccn1)NC(=O)CCc1nnc(C2CCCCC2)o1 (centres undefined),.,.,.,.,/
COc1cc(/C=N/NC(=O)COc2c(C)cc([N+](=O)[O-])cc2C)ccc1OC(=O)c1ccccc1,.,.,.,.,/
CC(C)C(NS(=O)(=O)c1ccccc1F)C(=O)OCC(=O)NCc1ccco1 (centres undefined),.,.,.,/,/
CC(C)(C)C(=O)Cn1ncc(N2CCCC2)c(Br)c1=O,.,.,.,.,/
CCCn1c(=O)c(C(=O)NNS(=O)(=O)c2ccc(Cl)cc2)c(O)c2ccccc21,.,.,.,107,.
Cc1ccc(NC(=O)c2cc(NC(=O)c3ccco3)ccc2N2CCCCC2)cc1,.,.,.,99.8,87.5
Cc1ccc(NC(=O)c2nnn(CC(=O)Nc3ccc4c(c3)OCO4)c2N)cc1C,.,.,.,/,/
SMILES,PvdQ acylase,XBP1 UPR activ,CHOP UPR activ,CHOP inhibitor,CHOP inh conf
COc1ccc(OCc2cccc(C(=O)O)c2)cc1,.,.,.,105,126
CC(=O)C1=C(C)NC(SCC(=O)c2ccc(-c3ccccc3)cc2)=C(C#N)C1c1cccnc1 (centres undefined),/,.,.,96.5,.
COc1ccccc1-n1cc([C@@H]2C[C@H]3CN(c4ccccc4)C(=O)[C@]34CCCN24)cn1,.,.,.,102.0,103.7
CCN(CC)Cc1c(O)ccc2cc(-c3nc4ccccc4n3C)c(=O)oc12,.,.,.,/,/
COC(=O)c1ccc(NC(=O)CN(Cc2ccc(Cl)cc2)S(C)(=O)=O)cc1,.,.,.,.,/
Cc1cccc(C(=O)NC(=S)NNC(=O)c2ccc(Cl)cc2)c1,.,/,/,106.6,.
N#Cc1ccc(COC(=O)c2ccccn2)cc1,/,.,.,.,/
COC(=O)c1c(NC(=O)Nc2ccc(Cl)cc2)sc(C)c1C,.,.,.,100,99
CC(=O)c1c(C)[nH]c(C(=O)CSc2nnc(-c3cccs3)n2Cc2ccccc2)c1C,.,.,.,.,/
CCN1CCN(c2nc(Nc3cccc(OC)c3)nc(N)c2[N+](=O)[O-])CC1,.,.,.,/,/
CCCCCc1cc(=O)oc2c(C(CCN3CCCC3)c3ccc(N(C)C)cc3)c(OC)cc(OC)c12 (centres undefined),.,.,.,.,/
C[C@@H]1NS(=O)(=O)[C@H]2C[C@@H]3C=C[C@]2(O3)[C@H]1OC(=O)c1ccc(C(C)(C)C)cc1,.,.,.,/,/
CC1=CC(=C2C(=O)c3ccccc3C2=O)C=C(C)N1C,.,.,.,.,/
COc1ccccc1C(=O)NC(=Nc1nc2ccccc2o1)NC(=O)c1ccccc1OC,.,.,.,106.4,133.8
COc1cc(/C=C2\COC/C(=C\c3cc(OC)c(OC)c(OC)c3)C2=O)cc(OC)c1OC,.,/,/,106,111
Cc1cc(C)nc(NS(=O)(=O)c2ccc(NC(=O)c3cc(-c4ccccc4)nc4ccccc34)cc2)n1,.,.,.,102,.
O=C(Nc1nnc(COc2ccccc2F)s1)Nc1ccccc1F,.,.,.,99,.
O=[N+]([O-])c1ccc(O)c(/C=N/Nc2ccccc2Cl)c1,.,.,.,96,125
O=C1CC(C(=O)Nc2ccc(Cl)c(Cl)c2)S/C(=N\N=C\c2ccco2)N1 (centres undefined),.,.,.,100.1,.
NC(=O)CC(NC(=O)Cc1ccc(Br)cc1)c1ccc(NCc2cc(F)ccc2F)c([N+](=O)[O-])c1 (centres undefined),.,.,.,97,.
COc1ccc(CCNC(=O)C(=O)NCC2OCCN2S(=O)(=O)c2ccc3c(c2)OCCO3)cc1OC (centres undefined),.,.,.,/,/
CC1CCc2c(nc3ncnn3c2NCCN(C)C)C1 (centres undefined),.,.,.,.,/
CCOC(=O)C(=O)N/N=C/c1cccc(Br)c1,.,.,.,.,/
O=c1c2c(nc3cc(-c4ccccc4)[nH]n13)CCC2,.,.,.,/,/
CCN(CC)c1ccc(NC2=C(Cl)C(=O)c3ccccc3C2=O)cc1,.,/,/,107,.
SMILES,PvdQ acylase,XBP1 UPR activ,CHOP UPR activ,CHOP inhibitor,CHOP inh conf
CC(C)c1cc(C(=O)N2CCCC(CCC(=O)NCc3ccccc3F)C2)n(C)n1 (centres undefined),.,.,.,.,/
Cc1ccc(C(C(=O)NC2CCCCC2)N(C(=O)Cc2c[nH]c3ccccc23)c2ccccc2C)o1 (centres undefined),.,.,.,100,86
C=CCc1cccc(CNc2ccc(Br)cc2)c1O,.,.,.,.,/
Cc1nc(Nc2nc(CSc3nc4ccccc4[nH]3)cc(=O)[nH]2)nc2ccccc12,.,.,.,99,87
COc1cc(OC)cc(C(=O)N[C@H](C(=O)Nc2cc(C)cc(C)c2)C(C)C)c1,.,.,.,.,/
O=c1[nH]c(NCCO)nc2c1C1(CCCCC1)Cc1ccccc1-2,.,.,.,99,.
C=CCn1c(NCCc2ccccc2)nc2c1c(=O)n(C)c(=O)n2C,.,.,.,.,/
CCn1cc(CN2CCc3c([nH]c4ccccc34)C2c2cccc(OC)c2)c(C)n1 (centres undefined),.,.,.,.,/
